Source: ChEMBL document CHEMBL4477243, “Discovery and SAR of a novel series of potent, CNS penetrant M4 PAMs based on a non-enolizable ketone core: Challenges in disposition” (Bioorg Med Chem Lett, 2016)

Tests used:
[1] = target: T1, Muscarinic acetylcholine receptor M4 (Homo sapiens, UniProt P08173); test: Positive allosteric modulation activity at human M4 receptor expressed in CHO cells co-expressing Gqi5 protein assessed as potentiation of EC20 acetyl choline-induced response by calcium mobilization assay; type: functional, cell-based; details: read-out: EC50
T1 sequence (P08173 whole entry): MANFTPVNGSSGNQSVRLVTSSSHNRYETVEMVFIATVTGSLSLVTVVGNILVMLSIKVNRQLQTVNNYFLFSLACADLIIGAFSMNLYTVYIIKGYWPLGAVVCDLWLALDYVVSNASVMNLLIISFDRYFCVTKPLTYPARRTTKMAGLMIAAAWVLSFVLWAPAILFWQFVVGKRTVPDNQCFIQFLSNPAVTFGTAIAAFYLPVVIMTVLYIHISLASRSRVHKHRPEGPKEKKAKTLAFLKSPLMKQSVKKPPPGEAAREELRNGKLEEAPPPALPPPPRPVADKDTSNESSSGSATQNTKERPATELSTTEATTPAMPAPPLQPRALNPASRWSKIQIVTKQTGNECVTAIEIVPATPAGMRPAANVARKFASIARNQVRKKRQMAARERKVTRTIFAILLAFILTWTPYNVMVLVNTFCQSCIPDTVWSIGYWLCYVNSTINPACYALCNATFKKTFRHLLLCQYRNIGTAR
How it was run: (§1)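 Calcium mobilization in CHO cells stably co-expressing human or rat M4 with the chimeric Gqi5 protein. Test compound given with a fixed EC20 concentration of acetylcholine. Potency reported as EC50; efficacy as % of the acetylcholine maximum. Means of three independent experiments, each in triplicate.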

[2] = target: T2, Muscarinic acetylcholine receptor M4 (Homo sapiens) (UniProt P08173); test: Positive allosteric modulation activity at human M4 receptor expressed in CHO cells co-expressing Gqi5 protein assessed as potentiation of EC20 acetyl choline-induced response by calcium mobilization assay relative to acetylcholine; type: functional, cell-based; how it was run: as §1
T2 sequence (whole entry): T1 sequence (P08173 whole entry)

[3] = target: T3, Muscarinic acetylcholine receptor M4 (Rattus norvegicus, UniProt P08485); test: Positive allosteric modulation activity at rat M4 receptor expressed in CHO cells co-expressing Gqi5 protein assessed as potentiation of EC20 acetyl choline-induced response by calcium mobilization assay; type: functional, cell-based; details: read-out: EC50; how it was run: as §1
T3 sequence (P08485 whole entry): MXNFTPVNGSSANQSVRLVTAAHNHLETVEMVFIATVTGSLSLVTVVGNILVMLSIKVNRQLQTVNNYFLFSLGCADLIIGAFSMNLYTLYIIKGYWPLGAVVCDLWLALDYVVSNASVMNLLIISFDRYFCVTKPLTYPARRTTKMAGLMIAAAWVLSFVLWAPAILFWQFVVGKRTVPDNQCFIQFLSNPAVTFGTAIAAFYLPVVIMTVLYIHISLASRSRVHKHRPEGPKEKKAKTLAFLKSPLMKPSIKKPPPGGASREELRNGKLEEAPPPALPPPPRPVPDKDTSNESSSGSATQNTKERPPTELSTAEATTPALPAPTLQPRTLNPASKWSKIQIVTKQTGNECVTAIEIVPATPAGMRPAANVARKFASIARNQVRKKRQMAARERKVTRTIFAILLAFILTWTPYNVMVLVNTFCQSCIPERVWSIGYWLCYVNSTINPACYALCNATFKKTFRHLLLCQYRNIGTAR

[4] = target: T4, Muscarinic acetylcholine receptor M4 (Rattus norvegicus) (UniProt P08485); test: Positive allosteric modulation activity at rat M4 receptor expressed in CHO cells co-expressing Gqi5 protein assessed as potentiation of EC20 acetyl choline-induced response by calcium mobilization assay relative to acetylcholine; type: functional, cell-based; how it was run: as §1
T4 sequence (whole entry): T3 sequence (P08485 whole entry)

[5] = system: Cytochrome P450; test: Inhibition of Cytochrome P450 (unknown origin); type: ADME, protein assay; details: human
[6] = target: T5, Cytochrome P450 1A2 (Homo sapiens, UniProt P05177); test: Inhibition of CYP1A2 (unknown origin); type: ADME
T5 sequence (P05177 whole entry): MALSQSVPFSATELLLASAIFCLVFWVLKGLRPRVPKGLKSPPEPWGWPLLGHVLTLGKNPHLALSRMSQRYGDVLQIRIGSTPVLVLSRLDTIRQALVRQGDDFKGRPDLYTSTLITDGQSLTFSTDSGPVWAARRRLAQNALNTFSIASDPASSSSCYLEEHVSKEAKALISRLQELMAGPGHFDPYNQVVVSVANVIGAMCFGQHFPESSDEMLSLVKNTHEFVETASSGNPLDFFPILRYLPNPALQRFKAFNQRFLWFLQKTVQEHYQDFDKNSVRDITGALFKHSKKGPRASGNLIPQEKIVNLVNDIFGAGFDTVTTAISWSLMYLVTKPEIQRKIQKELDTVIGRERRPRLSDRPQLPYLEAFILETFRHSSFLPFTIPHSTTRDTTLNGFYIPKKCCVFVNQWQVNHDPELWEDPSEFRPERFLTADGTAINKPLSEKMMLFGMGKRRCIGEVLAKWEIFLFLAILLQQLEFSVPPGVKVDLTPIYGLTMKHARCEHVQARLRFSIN

[7] = Fraction unbound in human plasma; type: ADME, cell-free
How it was run: (§2)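 Plasma protein binding, reported as fraction unbound in rat and human plasma. Single experiment (n=1) run in triplicate.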

[8] = Fraction unbound in rat plasma; type: ADME, cell-free; how it was run: as §2
[9] = Ratio of drug level in Sprague-Dawley rat brain to plasma at 0.2 to 0.25 mg/kg, iv administered as cassette dose measured 0.25 hrs post dose; type: ADME, organism-based; details: brain and plasma
How it was run: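 Male Sprague-Dawley rats (n=1) received an IV cassette dose of 0.20-0.25 mg/kg. Brain and plasma sampled 0.25 hr post-administration. Total brain:plasma partition coefficient (Kp) measured; unbound coefficient (Kp,uu) calculated.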

Compound	EC50 [1] [nM]	%max [2] [%]	EC50 [3] [nM]	%max [4] [%]	inhibition (INH) [5]	inhibition (INH) [6]	fraction unbound [7]	fraction unbound [8]	Kp at 0.25 h [9]
Cc1nnc2sc(C(O)c3cccnc3)c(N)c2c1C (stereo not drawn)	> 10000	–	> 10000	–	–	–	–	–	–
Cc1nnc2sc(C(O)c3ccncc3)c(N)c2c1C (stereo not drawn)	> 10000	–	> 10000	–	–	–	–	–	–
Cc1cc(C)c2c(N)c(C(O)c3ccccc3)sc2n1 (stereo not drawn)	> 10000	–	> 10000	–	–	–	–	–	–
Nc1c(C(O)c2ccncc2)sc2nc(OCCN3CCOCC3)c3c(c12)CCC3 (stereo not drawn)	> 10000	–	> 10000	–	–	–	–	–	–
Cc1cc(C)c2c(N)c(C(=O)c3ccccc3)sc2n1	891	47	1500	46	Not Active	Active	0.005 to 0.18	0.005 to 0.18	0.83 to 6.95
Nc1c(C(O)c2ccncc2)sc2nc(O)c3c(c12)CCCC3 (stereo not drawn)	> 10000	–	> 10000	–	–	–	–	–	–
COc1ccc(C(=O)c2sc3nnc(C)c(C)c3c2N)cc1	646	63	1450	70	Not Active	Active	0.005 to 0.18	0.005 to 0.18	0.83 to 6.95
Cc1nc2sc(C(O)c3ccccc3)c(N)c2c(C)c1Cl (stereo not drawn)	> 10000	–	> 10000	–	–	–	–	–	–
Cc1nnc2sc(C(O)c3ccc(F)cc3F)c(N)c2c1C (stereo not drawn)	> 10000	–	> 10000	–	–	–	–	–	–
Cc1nnc2sc(C(=O)c3ccncc3)c(N)c2c1C	891	76	3550	68	Not Active	Active	0.005 to 0.18	0.005 to 0.18	–
Cc1cc(C)c2c(N)c(C(O)c3ccc(F)cc3F)sc2n1 (stereo not drawn)	> 10000	–	> 10000	–	–	–	–	–	–

The next compounds have a lower EC50 [1] than those just listed; values first:

EC50 [1] [nM]	%max [2] [%]	EC50 [3] [nM]	%max [4] [%]	inhibition (INH) [5]	inhibition (INH) [6]	fraction unbound [7]	fraction unbound [8]	Kp at 0.25 h [9]	Compound
372	45	692	43	Not Active	Active	0.005 to 0.18	0.005 to 0.18	–	Cc1nc2sc(C(=O)c3ccccc3)c(N)c2c(C)c1Cl
331	55	380	66	Not Active	Active	0.005 to 0.18	0.005 to 0.18	0.83 to 6.95	Cc1nnc2sc(C(=O)c3ccc(F)cc3F)c(N)c2c1C
105	74	417	95	Not Active	Active	0.005 to 0.18	0.005 to 0.18	0.83 to 6.95	Cc1nc2sc(C(=O)c3cccnc3)c(N)c2c(C)c1Cl
295	–	1230	–	Not Active	Active	0.005 to 0.18	0.005 to 0.18	0.83 to 6.95	Nc1c(C(=O)c2ccncc2)sc2nc(OCc3ccncc3)c3c(c12)CCC3
102	76	166	67	Not Active	Active	0.005 to 0.18	0.005 to 0.18	–	Cc1nnc2sc(C(=O)c3ccccc3)c(N)c2c1C
